# Source: PubChem (several laboratories)
# Shown are actives, neighbours in structure and some others; about 6.7% of the full set was active somewhere.
# GRIN3A LBD mod: NR3A (human) ligand-binding domain modulation | 2.5% of 340,000 active | Tm shift relative to glycine control, % at 25 µM | NR3A LBD differential scanning fluorimetry, Tm shift; 0% = protein alone, 100% = glycine-bound protein;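 active means melting temperature shift of at least 10% of the positive control shift, at one fixed dose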
# PREPL inh: inhibits the human prolyl oligopeptidase-like enzyme; 0.68% of 320,000 active; Q4J6C6; recombinant PREPL, fluorescence polarization activity-based probe; inhibition, % at 5.96 µM; in the data active means inhibition above about 43%;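 further: 0% = enzyme with DMSO and 100% = wells lacking enzyme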
# Target sequence (Q4J6C6 whole entry, looked up): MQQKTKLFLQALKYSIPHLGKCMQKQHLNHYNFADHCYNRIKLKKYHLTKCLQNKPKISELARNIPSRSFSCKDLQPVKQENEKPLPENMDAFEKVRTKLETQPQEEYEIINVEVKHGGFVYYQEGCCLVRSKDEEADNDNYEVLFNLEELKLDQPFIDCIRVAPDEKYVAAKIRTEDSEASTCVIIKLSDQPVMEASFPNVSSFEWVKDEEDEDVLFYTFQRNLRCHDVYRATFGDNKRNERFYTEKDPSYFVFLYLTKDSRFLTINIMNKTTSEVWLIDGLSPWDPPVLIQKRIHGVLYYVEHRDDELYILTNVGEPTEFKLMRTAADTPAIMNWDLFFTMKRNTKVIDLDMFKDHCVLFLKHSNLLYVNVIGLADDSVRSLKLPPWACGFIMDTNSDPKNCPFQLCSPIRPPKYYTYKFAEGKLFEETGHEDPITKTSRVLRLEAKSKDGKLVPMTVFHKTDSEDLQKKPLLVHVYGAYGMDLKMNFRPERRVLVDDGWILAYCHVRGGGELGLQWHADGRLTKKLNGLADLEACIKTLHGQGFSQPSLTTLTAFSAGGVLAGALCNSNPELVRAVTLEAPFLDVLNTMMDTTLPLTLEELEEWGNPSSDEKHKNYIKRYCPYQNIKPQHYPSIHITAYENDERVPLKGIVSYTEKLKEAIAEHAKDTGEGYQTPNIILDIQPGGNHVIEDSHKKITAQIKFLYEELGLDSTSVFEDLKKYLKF
# T cruzi repl: blocks replication of Trypanosoma cruzi; inhibition, % (no concentration beside the values); T. cruzi beta-gal in NIH3T3, luminescence, 90 h; AID 1885; 1.4% of 300,000 active;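 active means mean inhibition across valid replicates above about 55%, limit read from the data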;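 further: signal also drops with host cell toxicity which is not excluded here; 0% = plate median of DMSO wells and 100% = zero luminescence signal; higher percent means less beta-gal luminescence so fewer parasites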
#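 Test system: β-gal T. cruzi (Tulahuen C4) inside NIH/3T3 cells / Quantity: 5,000 cells/well / Measured by: luminescence from GalScreen with 0.05% NP40, read after 60 min / Medium: DMEM plus 2% FBS / Measure: parasite load inhibition, % / Reagent: Tulahuen C4 trypomastigotes, 5000/well / Schedule: co-culture of at least 90 h after 3 h attachment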
# Beta cell apopt: blocks beta cell apoptosis. INS-1E cytokine-induced death, ATP luminescence, 48 h; percent of positive-control rescue, neutral wells zero. protection from apoptosis, % (test concentration not listed). 0.8% of 300,000 active. AID 435005;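 active means Every replicate reaches about 75%, or at least half do and their mean reaches it too, limit read from the data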;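 further: 0% = cytokine-treated negative control wells and 100% = positive control rescue; higher means more ATP so stronger rescue from cytokine killing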
# CSC inhib: cancer stem cell inhibition; cancer stem cell-like cells viability, luminescence; inhibition, % at 7.5 µM; 1.1% of 300,000 active; AID 2717; in the data active means inhibition above about 75%; tested in HMLE shEcad cells
# CHOP inh: CHOP inhibition in unfolded protein response. CHO-K1 CHOP-promoter luciferase, tunicamycin-induced, 15-18 h. inhibition, % at 10 µM. 3.8% of 220,000 active. AID 2732;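 active means compounds that reduced the stress-induced luciferase reporter signal by more than about 70% of percent inhibition, limit read from the data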;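 further: 0% = tunicamycin plus vehicle and 100% = wells without tunicamycin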
# Active calls of the source: *; / = not tested or not shown.
SMILES,GRIN3A LBD mod,PREPL inh,T cruzi repl,Beta cell apopt,CSC inhib,CHOP inh
CCOC(=O)Cc1csc(SC(C)C(=O)NC2CCCCC2C)n1 (centres undefined),-4.8,-4.7,1.4,-3.1,/,/
CN(C)CCNC(=O)c1cc2c(s1)-c1ccc(Cl)cc1SC2,1.8,/,40.2,-8.5,102.3*,/
CCC1CCCCN1Cc1nc2c(c(=O)n(C)c(=O)n2C)n1Cc1ccccc1 (centres undefined),3.8,3.5,19.6,1.0,/,82.9*
CN1CCC(N(C)S(=O)(=O)c2ccc(C(C)(C)C)cc2)CC1,0.2,4.8,64.6*,0.3,24.1,/
C[C@@H]1CC=C[C@H]2[C@H]1C(=O)N(Cc1ccccc1)[C@H]2c1ccc2ccccc2c1,5.9,13.4,15.2,17.5,86.5*,28.4
Cc1cc(O)c2c(c1)C(=O)c1cc(O)cc(O)c1C2=O,10.4*,16.0,5.3,/,29.2,5.6
OC[C@@H]1[C@@H](c2ccc(F)cc2)C(c2cccc(Cl)c2)=NN1c1ccccc1,27.0*,/,/,/,/,/
O=C(/C=C/c1ccccc1)NC(=S)Nc1ccccc1C(=O)NC1CCCCC1,25.3*,22.9,8.7,37.5,-1.2,44.7
COc1ccc(C2(C(=O)O)CCCC2)cc1,11.2*,2.5,-12.9,-4.6,-6.1,19.1
CC1=C(C(=O)N2CCN(c3cc(C)ccc3C)CC2)C2(CCC(C)CC2)OC1=O (centres undefined),/,/,/,/,/,42.6
O=C(Cn1c2ccccc2c(=O)c2ccccc21)N/N=C/c1ccc(N2CCCC2)c([N+](=O)[O-])c1,3.6,1.4,-6.2,30.5,112.6*,17.0
Cc1cc(C)c2sc(NNC(=O)c3ccc(S(=O)(=O)N4CCc5ccccc5C4)cc3)nc2c1,3.9,3.5,58.7*,101.3*,102.6*,45.2
O=C(CCC1CCCN(C2C3CC4CC(C3)CC2C4)C1)NCc1ccc(F)c(F)c1 (centres undefined),-0.1,29.1,11.8,2.1,19.3,52.0
COc1cc(/C=C2/SC(=S)N(Cc3ccccc3)C2=O)ccc1O,20.3*,-26.5,-8.4,-1.4,100.3*,/
Cc1ccccc1N=Cc1cc2c(cc1O)OC(N)=C(C#N)C2c1ccccc1 (centres undefined),6.2,3.4,-9.3,-48.9,21.3,89.0*
CCOC(=O)C1=C(CC)Nc2ccccc2N=C1NC(=O)c1ccc(OC)c(S(=O)(=O)N2CCOCC2)c1,-3.5,/,/,/,/,/
CCCC[n+]1c2ccccc2cc2ccccc21,22.2*,21.7,68.2*,48.2,39.9,/
O=C(O)COc1ccccc1C(Nc1ccccn1)c1cc(Cl)c2cccnc2c1O (centres undefined),-1.7,2.9,-6.3,-7.6,19.0,-56.0
NC(=O)c1nc(C2CCCCC2)nc2c1[nH]c(=O)n2-c1ccc(F)cc1,0.4,0.8,7.9,-4.6,1.2,88.7*
Cc1c(C(=O)Nc2ccc(Cl)cc2)c2ccccn2c1C(=O)c1ccc([N+](=O)[O-])cc1,-3.6,11.0,65.5*,0.4,-3.1,55.6
CCOc1cc(C(c2c(C)[nH][nH]c2=O)c2c(C)[nH][nH]c2=O)ccc1OCc1ccc([N+](=O)[O-])cc1,-4.7,8.5,7.7,5.7,0.6,-6.9
Cc1ccccc1Oc1cccc(C(=O)/C(C#N)=C/N(C)C)c1,-0.8,-7.2,4.9,-0.4,-8.8,49.8
COc1cccc(NC(=O)CN(C)C(=O)/C=C/c2cn(-c3ccccc3)nc2-c2ccc(OC)c(OC)c2)c1,-1.0,/,/,/,/,/
COCCN(C(=O)c1ccc2c(c1)S(=O)(=O)N=C1CCCCCN12)c1c(N)n(CC(C)C)c(=O)[nH]c1=O,-1.2,/,/,/,/,/
O=C(OC(c1ccc(NS(=O)(=O)c2ccccc2)cc1)(C(F)(F)F)C(F)(F)F)c1ccccc1,-0.8,12.7,6.9,6.8,66.6,92.3*
SMILES,GRIN3A LBD mod,PREPL inh,T cruzi repl,Beta cell apopt,CSC inhib,CHOP inh
CC(=O)/C(N)=N/Nc1cccc(Cl)c1,20.3*,12.4,5.2,-2.6,37.7,3.1
OCCN1CCN(c2ncnc3c2sc2nc(N4CCOCC4)c4c(c23)CCC4)CC1,-0.8,20.9,59.5*,7.1,42.8,16.3
Cc1ccc(C(=O)NNC(=S)NC(=O)c2ccc(Cl)cc2)cc1,-20.1,1.6,-5.8,18.8,26.4,94.2*
O=C(CSc1n[nH]c(-c2ccncc2)n1)Nc1ccccc1,27.4*,-10.4,-11.3,-1.6,-10.8,/
CC1=C(/C=C/C(C)=C/C=C/C(C)=C/C(=O)Nc2ccc(O)cc2)C(C)(C)CCC1,17.4*,12.8,/,-1.0,104.5*,-86.4
Cc1ccc(CNS(=O)(=O)c2ccc3c(c2)OCCO3)cc1,15.9*,-1.5,-8.5,2.0,-26.1,10.8
C[C@H]1CN([C@@H](C)CO)C(=O)c2cccc(NC(=O)Nc3ccc(C(F)(F)F)cc3)c2O[C@@H]1CN(C)Cc1ccc(Cl)c(Cl)c1,12.3*,-15.1,/,22.8,/,/
O=C(CCc1n[nH]c(=O)[nH]c1=O)Nc1cccc([N+](=O)[O-])c1,-1.0,6.9,-1.2,-7.2,-4.2,-8.3
N=c1c2c(-c3ccccc3)c(-c3ccccc3)n(Cc3ccco3)c2ncn1CCN1CCOCC1,-3.2,18.2,67.1*,3.1,-3.6,14.4
COc1ccc(-c2sc3ccccc3c2-c2ccc(OCCN(C)C)cc2)cc1,-5.2,29.4,/,76.3*,142.0*,/
CCc1cccc(NS(=O)(=O)c2csc(C(N)=O)c2)c1,-0.7,-0.3,-6.5,-2.8,-12.1,/
CCN1/C(=C/c2sc(-c3ccccc3C)c[n+]2C)Sc2ccccc21,-1.7,/,66.4*,/,/,80.5*
C=C(C)CN=C1NN=C(c2cc(C)n(-c3ccc(C)cc3)c2C)CS1,-1.3,11.4,10.0,-5.8,-23.1,74.5*
COC(=O)[C@H]1[C@H]2C[C@@H]3c4[nH]c5cc(OC)ccc5c4CCN3C[C@H]2C[C@@H](OC(=O)c2ccc(N)cc2)[C@@H]1OC,-1.3,24.7,57.9*,5.7,-4.9,24.4
Oc1ccccc1Nc1nc(NCc2ccco2)c2ccccc2n1,24.0*,-1.2,15.4,18.4,/,18.1
COc1cccc(/C=N/NC(=O)c2c(-c3ccccc3)noc2C)c1O,-2.7,-3.6,-7.5,87.0*,48.4,53.2
O=c1[nH]c(NCCO)nc2c1C1(CCCC1)Cc1ccccc1-2,-9.1,1.2,12.8,-6.3,0.2,31.3
CCCS(=O)(=O)c1c(S(=O)(=O)CCC)c2c(C)cccn2c1C(=O)N/N=C/c1cc(O)cc(O)c1,-7.7,-0.8,0.2,65.4,132.5*,60.1
Cc1ccc(Cc2c(C)c(C#N)c3[nH]c4ccccc4n3c2=O)cc1,3.6,-0.3,12.8,76.8*,32.0,56.3
Cc1ccccc1-n1c(C)nnc1SCC(=O)N1CCc2ccccc2C1,-9.5,15.8,-2.1,-4.2,-2.8,36.1
CCN(CC)P(=O)(Nc1ccccc1Br)c1ccc(N(C)C)cc1NC(=O)c1ccco1 (centres undefined),6.6,20.2,56.7*,9.0,-11.0,5.4
CCC1(CC)NC(=O)N(CC(=O)Nc2sc3c(c2C(N)=O)CCC3)C1=O,-5.6,8.9,-2.9,1.8,-8.4,-19.6
O=C(N/N=C/c1ccccn1)c1ccc(NC(=O)c2cccc([N+](=O)[O-])c2)cc1,2.4,3.9,-16.8,4.2,7.9,13.3
Cc1cccc(C)c1NC(=O)c1nc(S(=O)(=O)Cc2ccccc2)ncc1Cl,1.9,5.0,-17.3,/,/,/
Cc1ccc(C2(c3noc(CN4CCC(c5ccncc5)CC4)n3)CCCC2)cc1,-1.3,0.3,49.1,13.7,91.8*,42.6
O=C(c1ccccc1)c1c[nH]c2ccccc12,-5.2,/,-5.0,2.1,-2.9,/
COc1cc(CNCCN2CCOCC2)ccc1OCc1c(Cl)cccc1Cl,/,10.0,49.1,-4.1,44.1,-16.3
